Measured values: ChEMBL document CHEMBL4257493, “Discovery of 7-hydroxyaporphines as conformationally restricted ligands for beta-1 and beta-2 adrenergic receptors” (Medchemcomm, 2018)

Columns and labels:
[1] = target: 5-hydroxytryptamine receptor 1D (Homo sapiens, UniProt P28221); assay: Binding affinity to 5-HT1D receptor (unknown origin) assessed as inhibition of radioligand binding by radioligand competition binding assay
[2] = species: Rattus norvegicus; assay: Binding affinity to rat GABAA BZP receptor assessed as inhibition of radioligand binding by radioligand competition binding assay; settings: concentration not given here
[3] = target: Muscarinic acetylcholine receptor M2 (Homo sapiens) (UniProt P08172); assay: Binding affinity to muscarinic M2 receptor (unknown origin) assessed as inhibition of radioligand binding by radioligand competition binding assay; settings: concentration not given here
[4] = target: Alpha-2B adrenergic receptor (Homo sapiens, UniProt P18089); assay: Binding affinity to andrenergic alpha2B receptor (unknown origin) assessed as inhibition of radioligand binding by radioligand competition binding assay
[5] = target: T1, Beta-1 adrenergic receptor (Homo sapiens, UniProt P08588); assay: Antagonist activity at human beta1-adrenergic receptor expressed in CHO-K1 cells assessed as decrease in isoproterenol-induced cAMP accumulation after 15 mins by HTRF assay; assay type: functional, cell-based
How it was run: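 Run as a contract service: human beta1 receptor in CHO-K1 cells, with antagonist mode against isoproterenol-stimulated cAMP. Incubation 15 min at 37 °C in HBSS with 5 mM HEPES, 0.1% BSA and 100 µM IBMX, pH 7.4, in 0.40% DMSO vehicle. cAMP accumulation read by HTRF; dose-response curves.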

[6] = target: T2, Beta-3 adrenergic receptor (Homo sapiens, UniProt P13945); assay: Displacement of [3H]-CGP-12177 from human beta3-adrenergic receptor
[7] = target: Sodium-dependent noradrenaline transporter (Homo sapiens) (UniProt P23975); assay: Binding affinity to NET (unknown origin) assessed as inhibition of radioligand binding by radioligand competition binding assay; settings: concentration not given here
[8] = target: 5-hydroxytryptamine receptor 7 (Homo sapiens, UniProt P34969); assay: Binding affinity to 5-HT7 receptor (unknown origin) assessed as inhibition of radioligand binding by radioligand competition binding assay
[9] = species: Homo sapiens; assay: Binding affinity to GABAA receptor (unknown origin) assessed as inhibition of radioligand binding by radioligand competition binding assay; settings: concentration not given here
[10] = target: D(1B) dopamine receptor (Homo sapiens) (UniProt P21918); assay: Binding affinity to dopamine D5 receptor (unknown origin) assessed as inhibition of radioligand binding by radioligand competition binding assay; settings: concentration not given here
[11] = target: Muscarinic acetylcholine receptor M5 (Homo sapiens) (UniProt P08912); assay: Binding affinity to muscarinic M5 receptor (unknown origin) assessed as inhibition of radioligand binding by radioligand competition binding assay; settings: concentration not given here
[12] = target: Muscarinic acetylcholine receptor M4 (Homo sapiens) (UniProt P08173); assay: Binding affinity to muscarinic M4 receptor (unknown origin) assessed as inhibition of radioligand binding by radioligand competition binding assay; settings: concentration not given here
[13] = target: Sodium-dependent dopamine transporter (Homo sapiens) (UniProt Q01959); assay: Binding affinity to DAT (unknown origin) assessed as inhibition of radioligand binding by radioligand competition binding assay; settings: concentration not given here
[14] = target: D(3) dopamine receptor (Homo sapiens) (UniProt P35462); assay: Binding affinity to dopamine D3 receptor (unknown origin) assessed as inhibition of radioligand binding by radioligand competition binding assay; settings: concentration not given here
[15] = target: T1, Beta-1 adrenergic receptor; assay: Binding affinity to andrenergic beta1 receptor (unknown origin) assessed as inhibition of radioligand binding by radioligand competition binding assay
[16] = target: T1, Beta-1 adrenergic receptor; assay: Binding affinity to andrenergic beta1 receptor (unknown origin) assessed as inhibition of radioligand binding at 10 uM by radioligand competition binding assay
[17] = target: 5-hydroxytryptamine receptor 2A (Homo sapiens) (UniProt P28223); assay: Binding affinity to 5-HT2A receptor (unknown origin) assessed as inhibition of radioligand binding by radioligand competition binding assay; settings: concentration not given here
[18] = target: Alpha-2C adrenergic receptor (Homo sapiens) (UniProt P18825); assay: Binding affinity to andrenergic alpha2C receptor (unknown origin) assessed as inhibition of radioligand binding by radioligand competition binding assay; settings: concentration not given here
[19] = target: Histamine H3 receptor (Homo sapiens) (UniProt Q9Y5N1); assay: Binding affinity to histamine H3 receptor (unknown origin) assessed as inhibition of radioligand binding by radioligand competition binding assay; settings: concentration not given here
[20] = target: 5-hydroxytryptamine receptor 5A (Homo sapiens) (UniProt P47898); assay: Binding affinity to 5-HT5A receptor (unknown origin) assessed as inhibition of radioligand binding by radioligand competition binding assay; settings: concentration not given here
[21] = target: 5-hydroxytryptamine receptor 6 (Homo sapiens, UniProt P50406); assay: Binding affinity to 5-HT6 receptor (unknown origin) assessed as inhibition of radioligand binding by radioligand competition binding assay
[22] = target: T3, Beta-2 adrenergic receptor (Homo sapiens, UniProt P07550); assay: Binding affinity to andrenergic beta2 receptor (unknown origin) assessed as inhibition of radioligand binding by radioligand competition binding assay
[23] = target: 5-hydroxytryptamine receptor 2C (Homo sapiens) (UniProt P28335); assay: Binding affinity to 5-HT2C receptor (unknown origin) assessed as inhibition of radioligand binding by radioligand competition binding assay; settings: concentration not given here
[24] = target: Kappa-type opioid receptor (Homo sapiens) (UniProt P41145); assay: Binding affinity to KOR (unknown origin) assessed as inhibition of radioligand binding by radioligand competition binding assay; settings: concentration not given here
[25] = target: 5-hydroxytryptamine receptor 2B (Homo sapiens, UniProt P41595); assay: Binding affinity to 5-HT2B receptor (unknown origin) assessed as inhibition of radioligand binding by radioligand competition binding assay
[26] = target: D(1A) dopamine receptor (Homo sapiens) (UniProt P21728); assay: Binding affinity to dopamine D1 receptor (unknown origin) assessed as inhibition of radioligand binding by radioligand competition binding assay; settings: concentration not given here
[27] = target: 5-hydroxytryptamine receptor 1E (Homo sapiens) (UniProt P28566); assay: Binding affinity to 5-HT1E receptor (unknown origin) assessed as inhibition of radioligand binding by radioligand competition binding assay; settings: concentration not given here
[28] = target: D(4) dopamine receptor (Homo sapiens) (UniProt P21917); assay: Binding affinity to dopamine D4 receptor (unknown origin) assessed as inhibition of radioligand binding by radioligand competition binding assay; settings: concentration not given here
[29] = target: T3, Beta-2 adrenergic receptor; assay: Antagonist activity at human beta2-adrenergic receptor expressed in CHO-K1 cells assessed as decrease in procaterol-induced cAMP accumulation after 20 mins by HTRF assay; assay type: functional, cell-based
How it was run: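 Contract functional assay on human beta2 receptor expressed in CHO cells, with antagonist mode against agonist-stimulated cAMP. Incubation 20 min at 37 °C in HBSS, 5 mM HEPES, 0.1% BSA, 100 µM IBMX, pH 7.4, with 0.40% DMSO vehicle. HTRF quantitation of cAMP accumulation; dose-response curves.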

[30] = target: Mu-type opioid receptor (Homo sapiens) (UniProt P35372); assay: Binding affinity to MOR (unknown origin) assessed as inhibition of radioligand binding by radioligand competition binding assay; settings: concentration not given here
[31] = target: T2, Beta-3 adrenergic receptor; assay: Binding affinity to andrenergic beta3 receptor (unknown origin) assessed as inhibition of radioligand binding by radioligand competition binding assay
[32] = target: 5-hydroxytryptamine receptor 1B (Homo sapiens, UniProt P28222); assay: Binding affinity to 5-HT1B receptor (unknown origin) assessed as inhibition of radioligand binding at 10 uM by radioligand competition binding assay

## COc1cc2c3c(c1OC)-c1ccccc1[C@@H](O)[C@@H]3NCC2
[1]
  Ki: 857 nM
[2]
  inhibition: < 50%
[3]
  inhibition: < 50%
[4]
  Ki: 571 nM
[5]
  IC50: 17 nM
[6]
  IC50: 240 nM
[7]
  inhibition: < 50%
[8]
  Ki: 120 nM
[9]
  inhibition: < 50%
[10]
  inhibition: < 50%
[11]
  inhibition: < 50%
[12]
  inhibition: < 50%
[13]
  inhibition: < 50%
[14]
  inhibition: < 50%
[15]
  Ki: 19 nM
[16]
  inhibition: > 50%
[17]
  inhibition: < 50%
[18]
  inhibition: < 50%
[19]
  inhibition: < 50%
[20]
  inhibition: < 50%
[21]
  Ki: 862 nM
[22]
  Ki: 13 nM
[23]
  inhibition: < 50%
[24]
  inhibition: < 50%
[25]
  Ki: 246 nM
[26]
  inhibition: < 50%
[27]
  inhibition: < 50%
[28]
  inhibition: < 50%
[29]
  IC50: 6.9 nM
[30]
  inhibition: < 50%
[31]
  Ki: 308 nM
[32]
  inhibition: > 50%
